A short description of test [1]: (§1) Inhibition of IL-1beta-induced PGE2 production in human HCA-7 cells at 1 uM after 72 hrs by EIA. It is filed as functional. As to conditions: HCA-7, 72 h. Summed up:
(§2)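 Screen of HCA-7 cells at 1 μM compound (DMSO) with 10 ng/ml IL-1β in serum-free medium for 72 h, after overnight DMEM/10% FBS culture and 18 h serum starvation. Supernatant PGE2 quantified by EIA, expressed as % reduction of PGE2 level ± SD, n = 3.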

Test [2] has as its target T1, Prostaglandin G/H synthase 2 (Homo sapiens, UniProt P35354).
T1 sequence (P35354 whole entry): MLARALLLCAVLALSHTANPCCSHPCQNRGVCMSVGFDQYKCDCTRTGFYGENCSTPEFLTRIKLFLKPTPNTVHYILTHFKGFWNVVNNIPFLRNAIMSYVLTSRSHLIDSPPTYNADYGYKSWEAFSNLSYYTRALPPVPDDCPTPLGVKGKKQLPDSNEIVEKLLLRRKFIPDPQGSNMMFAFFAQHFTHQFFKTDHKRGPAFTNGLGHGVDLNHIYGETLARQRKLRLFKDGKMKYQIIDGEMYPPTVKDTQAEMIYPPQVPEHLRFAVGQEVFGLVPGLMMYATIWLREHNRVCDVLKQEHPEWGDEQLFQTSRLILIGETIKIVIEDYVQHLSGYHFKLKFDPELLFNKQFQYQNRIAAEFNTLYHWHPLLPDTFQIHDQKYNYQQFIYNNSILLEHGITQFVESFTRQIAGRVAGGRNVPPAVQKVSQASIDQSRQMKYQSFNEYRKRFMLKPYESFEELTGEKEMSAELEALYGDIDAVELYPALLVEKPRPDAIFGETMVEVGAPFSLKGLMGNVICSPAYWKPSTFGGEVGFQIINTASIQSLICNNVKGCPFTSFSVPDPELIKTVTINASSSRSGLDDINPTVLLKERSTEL
Kind of test: Inhibition of COX2 by fluorescence assay.

A short description of test [3]: Inhibition of IL-1beta-induced PGE2 production in human HCA-7 cells after 72 hrs by EIA. As to conditions: HCA-7, 72 h. The class given is functional, cell-based. An outline of the steps:
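HCA-7 cells seeded and incubated overnight in DMEM/10% FBS, then serum-starved 18 h. Stimulated with 10 ng/ml IL-1β plus increasing compound concentrations (DMSO) in serum-free medium for 72 h. Supernatant PGE2 measured by EIA.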

Test [4] addresses T2, Prostaglandin G/H synthase 2 (Homo sapiens) (UniProt P35354).
T2 sequence (whole entry): T1 sequence (P35354 whole entry)
Particulars: at 5 µM.

For the next test, the system named is HCA-7. The test is described as §1. It is filed as functional. An outline of the steps: as §2
The nature of test [5]: Antitumor activity against human HCA-7 cells xenografted in mouse at 200 mg/kg for 5 days relative to control. It is filed as functional.
The next test has as its system SW837. Kind of test: Antitumor activity against human SW837 cells xenografted in mouse at 200 mg/kg for 5 days relative to control. The class given is functional. For orientation: A xenograft is tissue or cells of one species grown in another, often human tumour cells in immunodeficient mice.
The next test relates to A549. Kind of test: Antitumor activity against human A549 cells xenografted in mouse at 100 mg/kg for 10 days relative to control. The class given is functional.

The source made the active and inactive calls. The calls are words filed in the database; no cut-off is given here. Where only a bound is given, the exact number is not on record here.

With `COc1ccc(Nc2nc(-c3ccc(C)cc3)cs2)cc1`, the inhibition at 1 µM in test [1] worked out at 37.3%.
Consider `c1ccc(Oc2ccc(Nc3nc(-c4ccccc4)cs3)cc2)cc1`, for which, in test [1], the inhibition at 1 µM worked out at 79.6%. This molecule also had an IC50 in test [2] greater than 5 µM. This molecule also came in with a 50% effective concentration (EC50) in test [3] of 0.33 µM. In addition, the inhibition in test [4] came to 31%.
`Clc1ccc(-c2csc(Nc3cccc4ccccc34)n2)cc1`: in test [1], the inhibition at 1 µM was 51.4%.
With `CCc1sc(Nc2ccc(Oc3ccccc3)cc2)nc1C`, the inhibition at 1 µM in test [1] came to 87.1%. Also, the IC50 in test [2] is greater than 5 µM. In addition, the inhibition in test [4] is 41.3%.
On to `Clc1ccc(-c2csc(Nc3ccccc3)n2)cc1`, for which the inhibition at 1 µM in test [1] came to 51%.
On the same count and under the same terms, with `CC(=O)c1sc(Nc2ccc(C#N)cc2)nc1C` the figure was 22.4%.
`Clc1ccccc1-c1csc(Nc2ccc3c(c2)OCO3)n1`: the inhibition at 1 µM in test [1] was found to be 85.9%. In addition, in test [2], half-maximal inhibition (IC50) was put at 0.91 µM. The inhibition in test [4] amounted to 84.8%.
Turning to `COc1ccc(Nc2nc(-c3ccccc3)c(C(=O)c3ccccc3)s2)cc1`, in the test with HCA-7, the inhibition result is “inactive”.
On to `COc1ccc(Nc2nc(C)c(C(C)=O)s2)cc1`, for which the inhibition at 1 µM in test [1] was 58.5%.
Consider `N#Cc1ccc(Nc2nc(-c3ccccc3)c(C(=O)c3ccccc3)s2)cc1`, for which the inhibition entry in the test on HCA-7 is “inactive”.
On to `COc1cccc(Nc2nc(-c3ccc(Cl)cc3)cs2)c1`, for which, in test [1], the inhibition at 1 µM came to 78.3%. The molecule further gave an IC50 in test [2] of 1.39 µM. In test [4], the inhibition was found to be 55.1%.
The matching figures for `COc1ccc(-c2csc(Nc3ccc(C)cc3)n2)cc1`: 91.5%, 0.81 µM and 73.1%.
With `COc1ccc(-c2csc(Nc3ccc(Oc4ccccc4)cc3)n2)cc1`, in test [1], the inhibition at 1 µM was 80.4%. In test [2], the IC50 was greater than 5 µM. The molecule also gave an EC50 in test [3] of 0.24 µM. Further, the inhibition in test [4] was 40.8%.
Regarding `CC(=O)c1sc(Nc2ccc3c(c2)OCO3)nc1C`, in test [1], the inhibition at 1 µM stood at 25.3%.
Regarding `COc1ccccc1-c1csc(Nc2ccc3c(c2)OCO3)n1`, the inhibition at 1 µM in test [1] came to 89%. In test [2], the IC50 was 0.93 µM. In addition, the inhibition in test [4] turned out to be 91.3%.
The matching figures for `COc1ccc(Nc2nc(-c3ccc(C)c(C)c3)cs2)cc1`: 73.9%, 1.2 µM and 69.3%.
For the molecule `c1ccc(Oc2ccc(Nc3nc(-c4ccc(C5CCCCC5)cc4)cs3)cc2)cc1`, the inhibition at 1 µM in test [1] came to 41.6%.
As to `Cc1nc(Nc2ccc(Oc3ccccc3)cc2)sc1C(C)O` (stereo not given), in test [1], the inhibition at 1 µM came to 80.4%. In test [2], this molecule registered an IC50 greater than 5 µM. This molecule had an EC50 in test [3] of 0.09 µM.
In the case of `COc1ccc(Nc2nc(-c3ccc(Cl)cc3)c(C)s2)cc1`, the inhibition at 1 µM in test [1] was 89.3%. The molecule also came in with an IC50 in test [2] greater than 5 µM. Also, in test [4], the inhibition amounted to 12%.
On to `CN(c1ccc(O)cc1)c1nc(-c2ccc(Cl)cc2)cs1`, for which the inhibition at 1 µM in test [1] stood at 85.8%. For the same molecule, it took 1.08 µM to reach half-maximal inhibition in test [2] (IC50). In addition, the inhibition in test [4] turned out to be 84.2%.
Consider `COc1cccc(-c2csc(Nc3ccc(Oc4ccccc4)cc3)n2)c1`, for which the inhibition at 1 µM in test [1] came out at 88.9%. In test [2], this molecule returned an IC50 greater than 5 µM. This molecule also came in with an EC50 in test [3] of 0.29 µM. Also, in test [4], the inhibition worked out at 40.3%.
Turning to `COc1ccc(Nc2nc(-c3ccc(OC)cc3)cs2)cc1`, in test [1], the inhibition at 1 µM amounted to 73.6%. This molecule came in with an IC50 in test [2] of 1.37 µM. Besides, the inhibition in test [4] was found to be 66.8%.
`N#Cc1ccc(Nc2nc(-c3ccc(Cl)cc3)cs2)cc1`: the inhibition at 1 µM in test [1] amounted to 23.1%.
For the molecule `COc1ccc(-c2csc(Nc3ccc4c(c3)OCO4)n2)cc1`, the inhibition at 1 µM in test [1] stood at 96.2%. Moreover, the IC50 in test [2] was determined as 0.91 µM. Moreover, in test [4], the inhibition stood at 94.4%.
In the case of `CCc1sc(Nc2ccc(OC)cc2)nc1C`, in test [1], the inhibition at 1 µM was 94.4%. The IC50 in test [2] was greater than 5 µM. For the same molecule, the midpoint of the response in test [3], the EC50, lay at 0.32 µM. In addition, the inhibition in test [4] came to 49.3%.
For `CC(=O)c1sc(Nc2ccccc2)nc1C`, in test [1], the inhibition at 1 µM came out at 29.9%.
Still for that read-out and setting: with `c1ccc(Oc2ccc(Nc3nc(-c4ccc5ccccc5c4)cs3)cc2)cc1` the figure was 53.5%.
For `c1ccc(-c2csc(Nc3ccc4c(c3)OCO4)n2)cc1`, the inhibition at 1 µM in test [1] turned out to be 98.2%. 0.41 µM corresponded to half-maximal inhibition in test [2] (IC50). In addition, the inhibition in test [4] was found to be 114%.
Take `O=C(c1ccccc1)c1sc(Nc2ccc(Oc3ccccc3)cc2)nc1-c1ccccc1`: the inhibition at 1 µM in test [1] was 42%.
Turning to `COc1cccc(-c2csc(Nc3ccc4c(c3)OCO4)n2)c1`, the inhibition at 1 µM in test [1] amounted to 94.4%. This molecule showed an IC50 in test [2] of 0.92 µM. Moreover, the inhibition in test [4] came out at 86%.
As for `Clc1ccc(-c2csc(Nc3ccc4c(c3)OCO4)n2)cc1`, in test [1], the inhibition at 1 µM is 94.2%. Further, in test [2], the IC50 came to 0.84 µM. Moreover, the inhibition in test [4] was 68.8%.
On to `Clc1ccc(-c2csc(Nc3ccc(Oc4ccccc4)cc3)n2)cc1`, for which, in test [1], the inhibition at 1 µM was 75.5%. Besides, the IC50 in test [2] is greater than 10 µM. The EC50 in test [3] was determined as 0.28 µM. The T/C amounted to 61% in test [5], 40% with SW837 and 38% in the test on A549. Also, the inhibition in test [4] worked out at 32.1%.
With `CC(=O)c1sc(Nc2ccc(Oc3ccccc3)cc2)nc1C`, the inhibition at 1 µM in test [1] was determined as 87.9%. For the same molecule, the IC50 in test [2] is greater than 5 µM. Also, the inhibition in test [4] amounted to 28.9%.
Turning to `COc1ccccc1-c1csc(Nc2ccc(Oc3ccccc3)cc2)n1`, the inhibition at 1 µM in test [1] is 82%. In test [2], the IC50 is greater than 5 µM. In test [3], this molecule registered an EC50 of 0.18 µM. In addition, the inhibition in test [4] stood at 38.9%.
The corresponding values for `Fc1ccc(-c2csc(Nc3ccc(Oc4ccccc4)cc3)n2)cc1` are 87.9%, greater than 5 µM, 0.12 µM and 43.4%.
Turning to `O=C(c1ccccc1)c1sc(Nc2ccc3c(c2)OCO3)nc1-c1ccccc1`, the inhibition entry with HCA-7 was “inactive”.

Broadly, the inhibition is the change of the read-out against control, counted positive when it falls. What is called IC50 is the concentration needed to halve the response being measured. One may read the EC50 as the concentration at which the effect is half-maximal. As usually defined, the T/C is the ratio of treated to control.

Values taken from ChEMBL document CHEMBL2021771, “Synthesis and biological activity of 2-aminothiazoles as novel inhibitors of PGE2 production in cells” (Bioorg Med Chem Lett, 2012).
